Assays:
[1] = format: in vivo, female Sprague-Dawley rats; conditions: oral 21 days, N-EtFOSE 5.0 mg/kg or ciprofibrate 7.5 mg/kg/day
[2] = Histopathological evaluation of H&E stained liver and uterus sections; format: in vivo, female Sprague-Dawley rats
[3] = system: peroxisomal acyl Co-A oxidase (AOX); assay: Peroxisomal acyl Co-A oxidase activity in liver homogenates; format: in vivo, female Sprague-Dawley rats; conditions: for AOX activity in liver, change versus control (significance): Figure 3; for Increase of peroxisomal AOX activity in liver compared to control: oral 21 days, N-EtFOSE increase p = 0.35
[4] = system: total SOD; assay: Total SOD activity in liver and uterus; format: in vivo, female Sprague-Dawley rats; conditions: Figure 4
[5] = system: Manganese superoxide dismutase (MnSOD); assay: MnSOD activity in liver and uterus; format: in vivo, female Sprague-Dawley rats; conditions: Figure 4; for MnSOD activity in the liver, change versus control: ciprofibrate p = 0.07
[6] = system: copper zinc superoxide dismutase (CuZnSOD); assay: CuZnSOD activity in liver and uterus; format: in vivo, female Sprague-Dawley rats; conditions: Figure 4
[7] = system: Catalase; assay: Catalase activity in liver and uterus; format: in vivo, female Sprague-Dawley rats; conditions: Figure 5
In short: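 Female Sprague-Dawley rats were gavaged once daily, 5 days/week for 21 days, with test compound at 5.0 mg/kg in corn oil (2 mL/kg) or with vehicle. A positive control peroxisome proliferator was given at 7.5 mg/kg/day in water/methylcellulose. H2O2 was added to liver or uterus homogenate in potassium phosphate buffer (pH 7.8), and H2O2 loss at 240 nm was followed for 2 min. Results are milli-k units/mg Lowry protein, compared by ANOVA with Dunnett's test.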

[8] = system: Total GPx; assay: Total GPx activity; format: in vivo, female Sprague-Dawley rats; conditions: Figure 6
In short: (§1)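 Rats were dosed orally for 21 days (5 days/week) with test compound at 5.0 mg/kg/day in corn oil, with vehicle, or with a positive control. Liver and uterus homogenates were assayed in a coupled glutathione reductase/NADPH system, reading NADPH decrease at 340 nm. H2O2 was the substrate for GPx-1 and cumene hydroperoxide for total GPx. Results are milliunits/mg Lowry protein, analysed by ANOVA and Dunnett's test (p<0.05).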

[9] = system: GPx-1; assay: GPx-1 activity; format: in vivo, female Sprague-Dawley rats; conditions: Figure 6
In short: as §1

[10] = system: reduced to oxidized glutathione; assay: Total and oxidized glutathione; format: in vivo, female Sprague-Dawley rats; conditions: data not shown
In short: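 Female Sprague-Dawley rats were gavaged for 21 days (5 days/week) with test compound at 5.0 mg/kg in corn oil (n=9), vehicle (n=9), or a reference peroxisome proliferator at 7.5 mg/kg/day (n=8), then killed by CO2. Liver and uterus aliquots were homogenized immediately in 5% 5-sulfosalicylic acid. Total and oxidized glutathione were measured by enzymatic recycling, and the GSH:GSSG ratio was derived.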

[11] = system: Thiobarbituric acid reactive substances (TBARS); assay: TBARS in whole liver homogenate; format: in vivo, female Sprague-Dawley rats; conditions: data not shown
In short: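 Female Sprague-Dawley rats were gavaged once daily, 5 days/week for 21 days. Groups: test compound at 5.0 mg/kg in corn oil (2 mL/kg, n=9), corn-oil vehicle (n=9), or a reference peroxisome proliferator at 7.5 mg/kg/day in water/methylcellulose (n=8). Euthanasia was 3 days (1 day for the reference agent) after the last dose. TBARS were measured fluorometrically in whole liver homogenate.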

[12] = Levels of N-EtFOSE and metabolites in liver and serum; format: in vivo, female Sprague-Dawley rats; conditions: for %TD in Serum (× 10^-3) / %TD in Serum: assuming serum volume of 4.86 mL/100 mg; for Liver: serum ratio: N-EtFOSE-treated female rats, mean
[13] = rat, in vivo; cited from earlier work
[14] = sheep, in vivo; cited from earlier work
[15] = human blood; ref Kärrman et al., 2006b; cited from earlier work
[16] = sheep; ref Vitayavirasuk and Bowen, 1999; cited from earlier work
[17] = rat, in vivo; cited from earlier work; remark: listed apart in the source
[18] = percentage of the total N-EtFOSE dose
[19] = percentage of the total N-EtFOSE dose, recovery adjusted

| SMILES | Survival and clinical signs of toxicity [1] | Ratio of Organ Weight to Body Weight, Spleen ([1]; mean ± SD) | AOX activity in liver, change versus control (significance) [3] | Increase of peroxisomal AOX activity in liver compared to control [3] [fold] | Total SOD activity in the liver, change versus control [4] | Total SOD activity in the uterus, change versus control [4] | MnSOD activity in the liver, change versus control [5] | MnSOD activity in the uterus, change versus control [5] | CuZnSOD activity in the liver, change versus control [6] | CuZnSOD activity in the uterus, change versus control [6] | Catalase activity in the liver, change versus control [7] | Catalase activity in the uterus, change versus control [7] | Total GPx activity in the liver, change versus control [8] | Total GPx activity in the uterus, change versus control [8] | GPx-1 activity in the liver, change versus control [9] | GPx-1 activity in the uterus, change versus control [9] | GSH:GSSG ratio in the liver [10] | %TD in Serum (× 10^-3) [12, 18] | %TD in Liver [12, 19] [%TD] | Liver: serum ratio [12] | other results |
| --- | --- | --- | --- | --- | --- | --- | --- | --- | --- | --- | --- | --- | --- | --- | --- | --- | --- | --- | --- | --- | --- |
| CC(C)(Oc1ccc(C2CC2(Cl)Cl)cc1)C(=O)O (stereo not shown) [Ciprofibrate, reference compound] | no clinical findings | 2.5 ± 0.2 % (× 10^-3) | significant increase | 300 | not significant effect | did not significantly alter | tended to be increased | significantly decreased | not significant effect | increased | not significantly altered | did not alter | significantly decreased | significantly decreased | significantly decreased | decreased only in the liver | Neither N-EtFOSE nor ciprofibrate had an effect |  |  |  | Organ weight, Kidney ([1]; mean ± SD): 1.69 ± 0.05 g; Organ weight, Liver ([1]; mean ± SD): 13 ± 0.97 g; Organ weight, Spleen ([1]; mean ± SD): 0.58 ± 0.04 g; Organ weight, Uterus ([1]; mean ± SD): 0.31 ± 0.06 g; Ratio of Organ Weight to Body Weight, Liver ([1]; mean ± SD): 5.9 ± 0.3 %; Histopathological evaluation of H&E stained liver and uterus slices ([2]; oral 21 days, data not shown): did not reveal pathological changes; GSH:GSSG ratio in the uterus [10]: Neither N-EtFOSE nor ciprofibrate had an effect; TBARS in the liver [11]: Neither N-EtFOSE nor ciprofibrate had an effect |
| NS(=O)(=O)C(F)(F)C(F)(F)C(F)(F)C(F)(F)C(F)(F)C(F)(F)C(F)(F)C(F)(F)F [FOSA, perfluorooctanesulfonamide] |  |  |  |  |  |  |  |  |  |  |  |  |  |  |  |  |  | 25.3 ± 6.1 (× 10^-3) %TD (× 10^-3) | 0.29 ± 0.06 |  | Kp at 3 days after the last dose ([12]; female, Sprague-Dawley, rat, in vivo): 10.1; half-life [13]: approximately 100 hours; elimination phase half-life [14]: 63.4 h; mean plasma-to-whole blood ratio [15]: 0.2; plasma-to-whole blood ratio [16]: 0.04 |
| O=S(=O)(NCCO)C(F)(F)C(F)(F)C(F)(F)C(F)(F)C(F)(F)C(F)(F)C(F)(F)C(F)(F)F [FOSE, perfluorooctanesulfonamidoethanol] |  |  |  |  |  |  |  |  |  |  |  |  |  |  |  |  |  | 0.07 ± 0.03 (× 10^-3) %TD (× 10^-3) |  | 6.4 | %TD in Liver (× 10^-3) [12, 19]: 0.58 ± 0.35 (× 10^-3) %TD (× 10^-3) |
| CCN(CC(=O)O)S(=O)(=O)C(F)(F)C(F)(F)C(F)(F)C(F)(F)C(F)(F)C(F)(F)C(F)(F)C(F)(F)F [N-EtFOSAA, N-ethyl perfluorooctanesulfonamidoacetate] |  |  |  |  |  |  |  |  |  |  |  |  |  |  |  |  |  |  | 0.43 ± 0.13 | 1.3 | %TD in Serum [12, 18]: 0.38 ± 0.17 %TD |
| CCN(CCO)S(=O)(=O)C(F)(F)C(F)(F)C(F)(F)C(F)(F)C(F)(F)C(F)(F)C(F)(F)C(F)(F)F [N-EtFOSE, N-Ethyl perfluorooctanesulfonamidoethanol] | no clinical findings | 2.7 ± 0.2 % (× 10^-3) | did not reach statistical significance | 16 | significantly increased | significantly increased | significantly increased | only exception | significantly increased | significantly increased | not significantly altered | significantly increased | No significant change | significant decrease | No significant change | no effect | Neither N-EtFOSE nor ciprofibrate had an effect | 0.42 ± 0.20 (× 10^-3) (n=5) %TD (× 10^-3) |  |  | Ratio of Organ Weight to Body Weight, Kidney ([1]; mean ± SD): 6.8 ± 0.4%; Ratio of Organ Weight to Body Weight, Uterus ([1]; mean ± SD): 1.6 ± 0.3%; Histopathological evaluation of H&E stained liver and uterus slices ([2]; rat, in vivo, po): did not reveal pathological changes; Uncorrected N-EtFOSE level in the liver ([12]; rat, in vivo): c Corrected N-EtFOSE levels in the liver are not reported because of the poor recovery rate (2.5±1%); uncorrected N-EtFOSE levels group were low, with 4.6 ± 4.7 ppb in N-EtFOSE-treated animals and 7.8 ± 1.3 ppb in control animals.; GSH:GSSG ratio in the uterus [10]: Neither N-EtFOSE nor ciprofibrate had an effect; TBARS in the liver [11]: Neither N-EtFOSE nor ciprofibrate had an effect; Doses causing a reduced body weight gain in pregnant rats [17]: > 5 mg/kg body weight/day |
| O=S(=O)(O)C(F)(F)C(F)(F)C(F)(F)C(F)(F)C(F)(F)C(F)(F)C(F)(F)C(F)(F)F [PFOS, perfluorooctane sulfonic acid] |  |  |  |  |  |  |  |  |  |  |  |  |  |  |  |  |  |  | 6.23 ± 0.95 | 2.3 | %TD in Serum [12, 18]: 3.86 ± 0.86 %TD; Share of the total N-EtFOSE dose in the serum and liver ([12]; serum plus liver): approximately 9.5±1.2% |

From publication PMC2755535 (Archives of toxicology, 2009)
